Assay results as given in ChEMBL document CHEMBL4831487, “Fragment-based drug design targeting syntenin PDZ2 domain involved in exosomal release and tumour spread” (Eur J Med Chem, 2021).
Calls of active or inactive are those of the source. The calls are words filed in the database; no cut-off is given here.

How the values were obtained:
[1] = target: Syntenin-1/Syndecan-2 (Homo sapiens) (UniProt O00560+P34741); experiment: Inhibition of recombinant human full-length GST-tagged syntenin-1/Syndecan-2 complex interaction expressed in Escherichia coli ER2566 at 400 uM measured after 16 hrs by HTRF assay
Procedure, shortened: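 GST-syntenin-1 full length expressed in E. coli ER2566 (0.4 mM IPTG, overnight at 30 °C), purified on GSTrap; HTRF binding to syndecan-2. Compounds at 400 μM, single well, plates spun then incubated 16 h at 4°C. Excitation 337 nm, emission 665/620 ratio; % inhibition from DMSO-only max and no-protein min signals.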

[2] = target: T1, Syntenin-1/Syndecan-2 (Homo sapiens, UniProt O00560); experiment: Inhibition of recombinant human full-length GST-tagged syntenin-1/Syndecan-2 complex interaction expressed in Escherichia coli ER2566 measured after 16 hrs by HTRF assay
T1 sequence (O00560 whole entry): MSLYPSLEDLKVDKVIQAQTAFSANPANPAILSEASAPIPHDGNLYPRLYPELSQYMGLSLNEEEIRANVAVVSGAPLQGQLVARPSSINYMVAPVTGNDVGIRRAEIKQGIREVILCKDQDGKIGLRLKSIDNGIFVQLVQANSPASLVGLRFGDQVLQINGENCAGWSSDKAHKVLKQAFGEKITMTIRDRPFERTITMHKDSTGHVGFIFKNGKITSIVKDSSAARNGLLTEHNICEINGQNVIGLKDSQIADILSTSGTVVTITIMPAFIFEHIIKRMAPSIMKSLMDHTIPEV
T1 sequence (P34741 whole entry, further chain): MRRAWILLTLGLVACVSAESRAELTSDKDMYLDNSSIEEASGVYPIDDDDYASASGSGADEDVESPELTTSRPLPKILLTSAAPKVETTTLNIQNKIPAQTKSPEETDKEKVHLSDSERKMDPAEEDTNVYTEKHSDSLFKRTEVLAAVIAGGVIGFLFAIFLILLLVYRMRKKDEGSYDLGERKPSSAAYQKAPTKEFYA
Procedure, shortened: (§1)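 HTRF assay of E. coli ER2566-expressed GST-syntenin-1 full length binding to syndecan-2; serial DMSO dilutions of compound in triplicate, 16 h at 4°C after spin. 665/620 nm ratio (excitation 337 nm) converted to % inhibition versus DMSO-only and no-protein controls to derive IC50; for line 4, buffer contained 0.01% NP40.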

[3] = target: T1, Syntenin-1/Syndecan-2; experiment: Inhibition of recombinant human full-length GST-tagged syntenin-1/Syndecan-2 complex interaction expressed in Escherichia coli ER2566 in presence of NP40 detergent measured after 16 hrs by HTRF assay; procedure, shortened: as §1
[4] = tested on: MCF7; experiment: Down regulation of syntenin-1 level in human MCF7 cells at 100 uM measured after 16 hrs by Western blot analysis; assay type: functional, cell-based
Procedure, shortened: (§2)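 MCF-7 cells (DMEM-F12, 10% FCS, 37°C, 5% CO2) treated at 100 μM or DMSO 0.2% vehicle for 16 h in medium with 10% exosome-depleted FCS. Exosomes isolated from medium by sequential centrifugation at 4 °C (500 g, 10,000 g, 100,000 g pellet, PBS wash); loading normalized to parent cell number. SDS-PAGE western blot; mean signal relative to vehicle, N independent experiments, one-way ANOVA with Tukey posttest.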

[5] = tested on: MCF7; experiment: Down regulation of flotillin-1 level in human MCF7 cells at 100 uM measured after 16 hrs by Western blot analysis; assay type: functional, cell-based; procedure, shortened: as §2

Structure (SMILES)	inhibition [1]	IC50 [2]	also measured
CC(C)[C@H](NC(=O)CCSc1ccc(Cl)cc1)C(=O)O	94%	33 µM	IC50 [3]: 45 µM; Activity [4]: Active; Activity [5]: inactive
O=C(CCSc1ccccc1)N[C@@H](Cc1ccccc1)C(=O)O	0%		
CC(C)[C@H](NC(=O)CSc1ccccc1)C(=O)O	20%		
C[C@H](NC(=O)CCOc1ccc(Cl)cc1)C(=O)O	6%		
CC(C)[C@H](NC(=O)CCCc1ccccc1)C(=O)O	9%		
C[C@H](NC(=O)CCSc1ccccc1)C(=O)O	19%		
C[C@H](NC(=O)CCOc1ccccc1)C(=O)O	11%		
CC(C)[C@H](NC(=O)CCOc1ccccc1)C(=O)O	0%		
CC(C)[C@H](NC(=O)COc1ccccc1)C(=O)O	7%		
CC(C)[C@H](NC(=O)COc1ccc(Cl)cc1)C(=O)O	16%		
CC(C)[C@H](NC(=O)CCSc1ccc(-c2ccc(CNC(=O)OC(C)(C)C)cc2)cc1)C(=O)O		69 µM	
CC(C)[C@H](NC(=O)CCSc1ccc(-c2ccc(CCC(=O)O)cc2)cc1)C(=O)O		> 200 µM	
C[C@H](NC(=O)COc1ccccc1)C(=O)O	0%		
COCCOc1ccc(-c2ccc(SCCC(=O)N[C@H](C(=O)O)C(C)C)cc2)cn1		112 µM	
CC(C)[C@H](NC(=O)CCSc1ccc(-c2cccc(CO)c2)cc1)C(=O)O		96 µM	
C[C@H](NC(=O)CSc1ccc(Cl)cc1)C(=O)O	25%		

Continued, in another order:

inhibition [1]	IC50 [2]	Structure (SMILES)	also measured
56%		C[C@H](NC(=O)CCSc1ccc(Cl)cc1)C(=O)O	
0%		O=C(CCOc1ccccc1)N[C@@H](Cc1ccccc1)C(=O)O	
	7.4 µM	CC(C)[C@H](NC(=O)CCSc1ccc(-c2ccc(OS(C)(=O)=O)cc2)cc1)C(=O)O	IC50 [3]: 204 µM
	47 µM	CC(C)[C@H](NC(=O)CCSc1ccc(Br)cc1)C(=O)O	IC50 [3]: 51 µM; Activity [4]: Active; Activity [5]: inactive
0%		C[C@H](NC(=O)COc1ccc(Cl)cc1)C(=O)O	
76%		CC(C)[C@H](NC(=O)CCSc1ccccc1)C(=O)O	
0%		O=C(CCSc1ccc(Cl)cc1)N[C@@H](Cc1ccccc1)C(=O)O	
1%		O=C(CCOc1ccc(Cl)cc1)N[C@@H](Cc1ccccc1)C(=O)O	
31%		CC(C)[C@H](NC(=O)CCOc1ccc(Cl)cc1)C(=O)O	
0%		C[C@H](NC(=O)CSc1ccccc1)C(=O)O	
	> 200 µM	CC(C)[C@H](NC(=O)CCSc1ccc(-c2cccc(O)c2)cc1)C(=O)O	
	> 200 µM	CC(C)[C@H](NC(=O)CCSc1ccc(-c2ccc(S(=O)(=O)N3CCCCC3)cc2)cc1)C(=O)O	
	177 µM	CC(=O)Nc1ccc(-c2ccc(SCCC(=O)N[C@H](C(=O)O)C(C)C)cc2)cn1	
56%		CC(C)[C@H](NC(=O)CSc1ccc(Cl)cc1)C(=O)O	IC50 [3]: 864 µM
	78 µM	CC(C)[C@H](NC(=O)CCSc1ccc(-c2cccc(S(N)(=O)=O)c2)cc1)C(=O)O	
